The source of these data is ChEMBL document CHEMBL4014308, “Amphiphilic Tobramycin-Lysine Conjugates Sensitize Multidrug Resistant Gram-Negative Bacteria to Rifampicin and Minocycline” (J Med Chem, 2017).

Calls of active or inactive are those of the source. The rule behind the calls is not given here.

One may read the MIC as the least concentration at which growth counts as inhibited. For orientation: mortality means the percentage killed.

Assay [1] has as its system Staphylococcus epidermidis. Put plainly: Antibacterial activity against methicillin-resistant Staphylococcus epidermidis isolate CAN-ICU 61589 after 18 hrs by microtiter dilution assay. Conditions: isolate CAN-ICU 61589, 18 h. Format: functional. An outline of the steps:
(§1)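 Broth microdilution following CLSI guidelines. An overnight culture was adjusted to 0.5 McFarland in saline, then diluted 1:50 in Mueller-Hinton broth. This inoculum was added in equal volume to 2-fold serial dilutions of agent in MHB and incubated 18 h at 37 °C. MIC was the lowest concentration with no visible growth.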

The subject of assay [2] is Escherichia coli. Put plainly: Antibacterial activity against Escherichia coli ATCC 25922 after 18 hrs by microtiter dilution assay. The class given is functional. Conditions: ATCC 25922, 18 h. An outline of the steps:
as §1

In assay [3] the test system is Escherichia coli. Description: Antibacterial activity against gentamicin-resistant Escherichia coli isolate CAN-ICU 61714 after 18 hrs by microtiter dilution assay. Format: functional. Conditions: isolate CAN-ICU 61714, 18 h. An outline of the steps: as §1
Assay [4] deals with Pseudomonas aeruginosa. Put plainly: Synergistic antibacterial activity against Pseudomonas aeruginosa PAO1 after 18 hrs in presence of kanamycin A by checkerboard assay. The class given is functional. Conditions: PAO1, 18 h. Put shortly: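 Checkerboard in MHB: antibiotic diluted along one axis and adjuvant along the other (10 × 7 matrix). Inoculum was a 1:50 dilution in MHB of a 0.5 McFarland saline suspension; incubated 18 h at 37 °C. Each FIC = concentration in the no-growth well divided by the MIC alone; FIC index = sum of both FICs. ≤0.5 synergy, 0.5–4 no interaction, ≥4 antagonism.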

For assay [5], the system named is Pseudomonas aeruginosa. Put plainly: Potentiation of moxifloxacin-induced antibacterial activity against Pseudomonas aeruginosa PAO1 at 4 ug/ml after 18 hrs by checkerboard assay. The class given is functional. An outline of the steps: (§2)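 Checkerboard in Mueller-Hinton broth: antibiotic serially diluted along one axis and adjuvant along the other (10 × 7 matrix). Inoculum from a 0.5 McFarland saline suspension diluted 1:50 in MHB; 18 h at 37 °C, then plate read. MIC is the lowest concentration with no growth. FIC of each agent is its concentration in a no-growth well divided by its MIC alone; FIC index is the sum of both. FIC index ≤0.5 counts as synergy.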

Assay [6] concerns Pseudomonas aeruginosa. Description: Potentiation of trimethoprim-induced antibacterial activity against Pseudomonas aeruginosa PAO1 at 4 ug/ml after 18 hrs by checkerboard assay. The class given is functional. Put shortly: (§3)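 Checkerboard broth microdilution in MHB: antibiotic serially diluted along one axis, adjuvant along the other (10 × 7 matrix). Inoculum from 0.5 McFarland saline suspension diluted 1:50 in MHB; 18 h at 37 °C. MIC taken as lowest concentration with no growth. FIC per agent = combination MIC/MIC alone; FIC index = sum (≤0.5 synergy).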

Assay [7] concerns Pseudomonas aeruginosa. Put plainly: Potentiation of minocycline-induced antibacterial activity against multidrug/extremely drug-resistant/colistin-susceptible Pseudomonas aeruginosa isolate 100036 assessed as fold reduction in minocycline MIC at 4 ug/ml after 18 hrs by checkerboard assay relative to control. Format: functional. Put shortly:
(§4)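 Checkerboard in Mueller-Hinton broth, 10 × 7 matrix, with the adjuvant held at 4 µg/mL. Inoculum from a 0.5 McFarland suspension diluted 1:50; 18 h at 37 °C. Antibiotic MIC (lowest concentration with no growth) with adjuvant is compared with the antibiotic MIC alone, giving a fold reduction.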

Assay [8] relates to Pseudomonas aeruginosa. Description: Potentiation of rifampicin-induced antibacterial activity against multidrug/extremely drug-resistant/colistin-susceptible Pseudomonas aeruginosa isolate P262-101856 assessed as fold reduction in rifampicin MIC at 4 ug/ml after 18 hrs by checkerboard assay relative to control. Format: functional. An outline of the steps:
as §4

In assay [9] the test system is Pseudomonas aeruginosa. Description: Potentiation of rifampicin-induced antibacterial activity against multidrug/extremely drug-resistant/colistin-susceptible Pseudomonas aeruginosa isolate P264-104354 assessed as fold reduction in rifampicin MIC at 4 ug/ml after 18 hrs by checkerboard assay relative to control. The class given is functional. Put shortly: as §3
The subject of assay [10] is Pseudomonas aeruginosa. Description: Potentiation of rifampicin-induced antibacterial activity against multidrug/extremely drug-resistant/colistin-susceptible Pseudomonas aeruginosa isolate P264-104354 at 4 ug/ml after 18 hrs by checkerboard assay. The class given is functional. Put shortly: as §3
Assay [11] relates to Pseudomonas aeruginosa. Put plainly: Potentiation of rifampicin-induced antibacterial activity against multidrug/extremely drug-resistant/colistin-resistant Pseudomonas aeruginosa isolate 91433 assessed as fold reduction in rifampicin MIC at 4 ug/ml after 18 hrs by checkerboard assay relative to control. Format: functional. Put shortly:
as §4

Assay [12] concerns Pseudomonas aeruginosa. Description: Potentiation of rifampicin-induced antibacterial activity against multidrug/extremely drug-resistant/colistin-resistant Pseudomonas aeruginosa isolate 101243 assessed as fold reduction in rifampicin MIC at 4 ug/ml after 18 hrs by checkerboard assay relative to control. The class given is functional. An outline of the steps:
as §4

In assay [13] the test system is Pseudomonas aeruginosa. Description: Potentiation of minocycline-induced antibacterial activity against Pseudomonas aeruginosa PAO200 harboring MexAB-oprM deletion mutant after 18 hrs by checkerboard assay. The class given is functional. An outline of the steps:
as §2

The subject of assay [14] is Acinetobacter baumannii. Put plainly: Synergistic antibacterial activity against multidrug-resistant Acinetobacter baumannii AB030 after 18 hrs in presence of rifampicin by checkerboard assay. Format: functional. Conditions: AB030, 18 h. Put shortly: (§5)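 Checkerboard in MHB with a 10 × 7 matrix: antibiotic serially diluted along one axis, adjuvant along the other. Inoculum was a 1:50 dilution of a 0.5 McFarland suspension, incubated 18 h at 37 °C and read on a plate reader. Each FIC is the concentration in a no-growth well divided by the MIC alone; FIC index is their sum, with ≤0.5 taken as synergy.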

In assay [15] the test system is Acinetobacter baumannii. Put plainly: Synergistic antibacterial activity against multidrug-resistant Acinetobacter baumannii AB031 after 18 hrs in presence of minocycline by checkerboard assay. The class given is functional. Conditions: AB031, 18 h. Put shortly:
as §5

For assay [16], the system named is Acinetobacter baumannii. Put plainly: Potentiation of minocycline-induced antibacterial activity against multidrug-resistant Acinetobacter baumannii 110193 at 4 ug/ml after 18 hrs by checkerboard assay. Format: functional. Put shortly: as §2
Assay [17] has as its system Acinetobacter baumannii. Description: Potentiation of rifampicin-induced antibacterial activity against multidrug-resistant Acinetobacter baumannii 110193 at 4 ug/ml after 18 hrs by checkerboard assay. Format: functional. An outline of the steps: as §2
The subject of assay [18] is Pseudomonas aeruginosa. Description: Potentiation of rifampicin-induced bactericidal activity against Pseudomonas aeruginosa PAO1 at 0.125 times antibacterial MIC after 90 mins. Format: functional. Put shortly: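 Combination time-kill in PAO1 (LB, 37 °C). Aliquots taken at 0–360 min, serially diluted in PBS, plated on LB agar, and CFU counted after 20 h at 37 °C.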

The test system of assay [19] is Pseudomonas aeruginosa. Put plainly: Disruption of proton motive force in Pseudomonas aeruginosa PAO1 cytoplasmic membrane assessed as repression of bacterial swimming motility after 20 hrs. Format: functional. An outline of the steps:
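Swim plates of 0.3% agar with tryptone 5 g/L and NaCl 2.5 g/L, agent mixed into the medium and plates dried 2 h. PAO1 at 1.0 McFarland in 0.85% saline was point-inoculated at the center, and plates incubated 20 h at 37 °C before swim diameter was imaged.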

The subject of assay [20] is Pseudomonas aeruginosa. Put plainly: Potentiation of minocycline-induced antibacterial activity against multidrug/extremely drug-resistant/colistin-susceptible Pseudomonas aeruginosa isolate P262-101856 infected in Galleria mellonella assessed as mortality at 12.5 to 37.5 mg/kg after 24 hrs relative to control. The class given is functional. Put shortly:
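Galleria mellonella larvae (~250 mg, used within 7 days), 15 per group, injected with 10 µL XDR P. aeruginosa P262 suspension (1.0×10^3 CFU/mL in PBS). At 2 h, a single 10 µL injection of combination at 12.5 + 12.5, 25 + 25 or 37.5 + 37.5 mg/kg; PBS vehicle control. Kept at 37 °C and survival scored over 24 h.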

A short description of assay [21]: Ratio of cytotoxic concentration against human DU145 cells to synergistic concentration for Pseudomonas aeruginosa PAO1 in presence of minocycline.
Assay [22] in a line: Ratio of cytotoxic concentration against human JIMT1 cells to synergistic concentration for Pseudomonas aeruginosa PAO1 in presence of rifampicin.

Turning to `Cl.Cl.Cl.Cl.Cl.Cl.Cl.NCCCC[C@H](N)C(=O)N(CCCCCCCCCCCCO[C@@H]1[C@@H](O[C@H]2O[C@H](CO)[C@@H](O)[C@H](N)[C@H]2O)[C@H](N)C[C@H](N)[C@H]1O[C@H]1O[C@H](CN)[C@@H](O)C[C@H]1N)Cc1c2ccccc2c(Cl)c2ccccc12`, the minimum inhibitory concentration (MIC) worked out at 4 µg/mL in assay [1]; 32 µg/mL in assay [2]; 32 µg/mL in [3]; 0.5 µg/mL in assay [4]; 8 µg/mL in assay [14]; 2 µg/mL in [15]. Moreover, the “fractional inhibitory concentration index (FICI)” value in [5] amounted to 0.313; in [6], 0.126; in assay [10], 0.094; in [13], 0.531; in assay [16] it was 0.63; in [17], 0.095. Further, the “fold change (FC)” value in assay [7] is listed as 32; in assay [8], 64; in [9] it was 64; in [11], 8; in assay [12] it was 32. Besides, the result in [18] was Active. Further, in assay [19], the Activity entry is “Dose-dependent effect”. Further, in assay [20], the mortality was 100%. The Ratio in assay [21] and in [22] was 6 throughout.
